Measured values as given in PMC4783179 (The Journal of comparative neurology, 2015).
Where two headings read alike, the source gives them in different places. Marks after values point to notes of the source that are not given here.

What was measured:
[1] = target: adrenergic α1D (Homo sapiens, UniProt P25100); test: NIMH PDSP binding affinity, human cloned receptor
[2] = target: D2 subtype (Homo sapiens, UniProt P14416); test: NIMH PDSP binding affinity, human cloned receptor; settings: read-out: Affinity, D2 subtype
[3] = tested on: 5-HT1A receptors; settings: cited from earlier work
[4] = target: T1, 5-HT1A receptors (Rattus norvegicus, UniProt P19327); settings: 90 mins post-injection, cited from earlier work
T1 sequence (P19327 1-422): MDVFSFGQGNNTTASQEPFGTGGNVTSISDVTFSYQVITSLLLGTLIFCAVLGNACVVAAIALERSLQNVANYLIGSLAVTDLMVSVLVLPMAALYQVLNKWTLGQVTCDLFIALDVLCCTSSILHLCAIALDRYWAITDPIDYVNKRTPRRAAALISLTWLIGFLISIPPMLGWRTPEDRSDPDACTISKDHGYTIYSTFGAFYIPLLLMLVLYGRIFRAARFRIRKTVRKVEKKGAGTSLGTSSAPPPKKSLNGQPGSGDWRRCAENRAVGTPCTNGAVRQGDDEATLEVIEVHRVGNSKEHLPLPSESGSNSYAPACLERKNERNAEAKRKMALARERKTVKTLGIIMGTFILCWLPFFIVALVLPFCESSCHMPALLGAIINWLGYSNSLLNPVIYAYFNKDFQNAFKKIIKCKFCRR

[5] = target: D3 subtype (Homo sapiens, UniProt P35462); test: NIMH PDSP binding affinity, human cloned receptor; settings: read-out: Affinity, D3 subtype
[6] = target: T2, 5-HT1A receptors (Canis lupus familiaris, UniProt Q6XXX9); test: In vitro autoradiography of 18F-Mefway, beagle dog brain slices; format: binding
T2 sequence (Q6XXX9 1-423): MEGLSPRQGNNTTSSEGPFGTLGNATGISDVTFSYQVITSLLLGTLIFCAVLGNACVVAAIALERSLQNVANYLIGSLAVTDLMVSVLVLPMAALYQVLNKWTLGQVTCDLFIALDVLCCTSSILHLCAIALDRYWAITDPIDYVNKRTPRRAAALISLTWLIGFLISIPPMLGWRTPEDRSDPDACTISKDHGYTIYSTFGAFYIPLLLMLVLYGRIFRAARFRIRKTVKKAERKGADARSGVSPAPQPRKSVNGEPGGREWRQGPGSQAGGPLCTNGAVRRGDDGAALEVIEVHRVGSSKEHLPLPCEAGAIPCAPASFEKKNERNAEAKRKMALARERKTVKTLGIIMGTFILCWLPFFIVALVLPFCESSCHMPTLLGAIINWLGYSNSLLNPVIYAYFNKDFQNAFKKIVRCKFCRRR
How it was run: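 Dog tissue: unfixed beagle brain (4.5–15.4 yr), stored at −80 °C, cut as 10 µm hemi-coronal slices with hippocampus and cortex. Human tissue: postmortem hippocampus (PMI 3.8–5.8 h), cut at 7 µm. Slices preincubated in 50 mM Tris-HCl pH 7.4 for 10 min at room temperature, then incubated with 37–185 kBq/mL tracer at 37 °C for 1 h. […] Two 1-min ice-cold buffer washes, then 24 h phosphor-screen exposure. Binding read as DLU/mm².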

[7] = tested on: Sprague-Dawley rats; test: Expanded acute toxicity study; format: in vivo, rat; settings: for Maximum tolerated dose (MTD) / No observed adverse effect level (NOAEL): intravenous, Days 1, 3 and 6, male and female rats
How it was run: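 Sprague-Dawley rats, 40 males and 40 females, 8–9 weeks old (males 243–283 g, females 175–202 g), plus a vehicle control group. Dosed i.v. at 4, 20 or 40 μg/kg/day (27.8, 139, 278 μg/m²/day). Monitored clinical signs (motor and behavioural), body weight, food intake, ophthalmology, haematology, serum chemistry and urinalysis. Histopathology on Days 7 and 20 after euthanasia.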

[8] = target: 5-HT7 (Homo sapiens, UniProt P34969); test: NIMH PDSP binding affinity, human cloned receptor
[9] = target: T3, 5-HT1A receptors (Homo sapiens, UniProt P08908); settings: ref Hillmer et al., 2014, cited from earlier work; for HP/CB PET ratio / Brain Uptake: human; for HP/CB PET ratio: 90 mins post-injection; for Brain Uptake: initial, 1–2 min post-injection
T3 sequence (P08908 1-422): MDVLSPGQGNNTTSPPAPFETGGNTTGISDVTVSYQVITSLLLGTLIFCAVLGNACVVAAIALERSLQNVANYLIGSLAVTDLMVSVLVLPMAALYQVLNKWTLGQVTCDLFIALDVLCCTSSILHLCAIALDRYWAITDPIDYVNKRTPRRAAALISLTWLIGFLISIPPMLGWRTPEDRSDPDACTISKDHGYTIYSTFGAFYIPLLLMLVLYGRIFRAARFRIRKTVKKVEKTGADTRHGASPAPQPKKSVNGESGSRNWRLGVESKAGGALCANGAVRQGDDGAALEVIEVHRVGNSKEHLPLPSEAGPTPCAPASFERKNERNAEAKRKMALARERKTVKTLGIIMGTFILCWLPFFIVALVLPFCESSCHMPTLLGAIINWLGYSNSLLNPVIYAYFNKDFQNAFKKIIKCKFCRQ

[10] = target: 5-HT2B (Homo sapiens, UniProt P41595); test: NIMH PDSP binding affinity, human cloned receptor
[11] = target: serotonin 5-HT1A receptors; settings: rat brain homogenates labeled with 3H-WAY 100635; ref Saigal et al., 2013; cited from earlier work
[12] = [5-HT1A affinity/other receptor affinity]×100, 5-HT1A 0.6 or 2.2 nM for WAY-100635, 0.9 nM for Mefway
[13] = dog brain cortex, relative to layers I and II

Sequence of 5-HT7 (P34969 whole entry): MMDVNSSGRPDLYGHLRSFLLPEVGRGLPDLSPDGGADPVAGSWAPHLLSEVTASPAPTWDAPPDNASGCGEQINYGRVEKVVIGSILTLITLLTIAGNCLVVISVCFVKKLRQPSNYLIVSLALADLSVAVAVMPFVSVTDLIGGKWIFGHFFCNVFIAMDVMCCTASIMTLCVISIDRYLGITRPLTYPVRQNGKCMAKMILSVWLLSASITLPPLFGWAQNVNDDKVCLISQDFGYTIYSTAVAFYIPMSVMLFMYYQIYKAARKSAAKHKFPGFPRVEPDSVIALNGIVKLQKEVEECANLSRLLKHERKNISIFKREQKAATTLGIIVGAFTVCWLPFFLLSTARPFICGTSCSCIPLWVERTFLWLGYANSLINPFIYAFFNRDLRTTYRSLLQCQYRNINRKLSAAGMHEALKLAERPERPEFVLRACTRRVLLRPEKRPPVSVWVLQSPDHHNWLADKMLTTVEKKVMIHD
Sequence of 5-HT2B (P41595 whole entry): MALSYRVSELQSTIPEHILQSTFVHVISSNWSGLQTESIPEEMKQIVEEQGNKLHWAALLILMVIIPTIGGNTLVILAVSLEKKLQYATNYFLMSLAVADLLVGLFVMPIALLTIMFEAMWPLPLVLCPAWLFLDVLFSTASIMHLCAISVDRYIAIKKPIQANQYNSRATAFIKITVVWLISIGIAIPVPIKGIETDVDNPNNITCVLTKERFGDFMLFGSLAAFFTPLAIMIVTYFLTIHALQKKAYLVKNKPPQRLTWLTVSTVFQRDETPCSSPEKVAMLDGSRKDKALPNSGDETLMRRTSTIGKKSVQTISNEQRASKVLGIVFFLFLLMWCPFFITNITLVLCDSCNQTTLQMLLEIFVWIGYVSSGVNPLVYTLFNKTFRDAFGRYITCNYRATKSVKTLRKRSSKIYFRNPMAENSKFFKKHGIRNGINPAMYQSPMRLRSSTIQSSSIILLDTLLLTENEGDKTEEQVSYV
Sequence of adrenergic α1D (P25100 whole entry): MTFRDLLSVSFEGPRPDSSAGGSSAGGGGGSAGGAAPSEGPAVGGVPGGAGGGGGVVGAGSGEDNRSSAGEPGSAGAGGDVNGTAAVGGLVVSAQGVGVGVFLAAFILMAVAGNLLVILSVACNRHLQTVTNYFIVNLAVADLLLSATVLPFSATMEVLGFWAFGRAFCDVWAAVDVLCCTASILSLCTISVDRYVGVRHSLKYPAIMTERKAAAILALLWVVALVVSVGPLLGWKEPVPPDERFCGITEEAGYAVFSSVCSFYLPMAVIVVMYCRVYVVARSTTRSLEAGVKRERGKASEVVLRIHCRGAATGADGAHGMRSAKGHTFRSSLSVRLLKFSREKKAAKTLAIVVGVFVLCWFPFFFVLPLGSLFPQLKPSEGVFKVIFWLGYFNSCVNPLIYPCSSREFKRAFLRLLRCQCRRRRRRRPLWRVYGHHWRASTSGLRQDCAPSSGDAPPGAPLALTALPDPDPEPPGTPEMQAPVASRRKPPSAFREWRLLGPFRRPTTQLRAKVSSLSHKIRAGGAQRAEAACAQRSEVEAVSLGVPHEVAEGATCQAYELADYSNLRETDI
Sequence of D3 subtype (P35462 whole entry): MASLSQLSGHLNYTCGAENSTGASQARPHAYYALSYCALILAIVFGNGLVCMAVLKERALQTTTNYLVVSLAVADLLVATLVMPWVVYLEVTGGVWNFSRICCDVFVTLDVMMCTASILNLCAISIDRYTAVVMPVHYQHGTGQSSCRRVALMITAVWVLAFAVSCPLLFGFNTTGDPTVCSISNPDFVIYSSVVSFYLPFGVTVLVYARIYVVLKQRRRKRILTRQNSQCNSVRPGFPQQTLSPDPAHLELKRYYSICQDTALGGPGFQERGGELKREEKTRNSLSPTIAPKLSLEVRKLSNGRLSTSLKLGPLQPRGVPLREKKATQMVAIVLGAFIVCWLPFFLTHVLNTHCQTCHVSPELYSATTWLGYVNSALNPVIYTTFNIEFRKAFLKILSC
Sequence of D2 subtype (P14416 whole entry): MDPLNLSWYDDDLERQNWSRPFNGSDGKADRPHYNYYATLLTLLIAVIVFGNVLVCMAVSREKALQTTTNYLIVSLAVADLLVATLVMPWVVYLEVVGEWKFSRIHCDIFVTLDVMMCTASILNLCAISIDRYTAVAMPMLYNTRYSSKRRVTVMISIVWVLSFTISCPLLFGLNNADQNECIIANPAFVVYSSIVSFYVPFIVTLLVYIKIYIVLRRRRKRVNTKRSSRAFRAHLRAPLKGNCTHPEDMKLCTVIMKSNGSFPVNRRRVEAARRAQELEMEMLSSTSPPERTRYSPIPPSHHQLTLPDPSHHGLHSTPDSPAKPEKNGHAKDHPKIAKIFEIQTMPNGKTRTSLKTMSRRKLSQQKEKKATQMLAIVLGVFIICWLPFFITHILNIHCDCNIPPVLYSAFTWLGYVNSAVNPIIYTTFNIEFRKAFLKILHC

## COc1ccccc1N1CCN(CCN(C(=O)C2CCC(CF)CC2)c2ccccn2)CC1 (stereo not drawn) [Mefway]
[1]; [12]
  % human 5HT1A Selectivity, α1D: 1.58%
[1]; read-out: Binding affinity, Ki, α1D, human cloned receptor, PDSP
  Ki: 57 nM
[2]
  Ki: 188 nM
[3]; monkey, higher resolution P4 scanner, ref Wooten et al., 2011b
  Raphe ratio with respect to cerebellum: greater than 3
[3]; monkey, 90 mins post-injection, ref Saigal et al., 2006, Wooten et al., 2011b
  HP/CB PET ratio: 10 ^f
[3]; monkey, ref Wooten et al., 2011b
  Raphe BPND: greater than 3
[3]; monkeys, EXACT HR+ PET scanner, ref Saigal et al., 2006
  Raphe ratio with respect to cerebellum: approximately 2
[3]; monkeys, scanner not stated (abstract)
  Raphe to cerebellum ratio: approximately 3
[4]; ref Saigal et al., 2013, listed as 18F-Mefway
  HP/CB PET ratio: 10
[4]; ref Saigal et al., 2013
  HP/CB PET ratio: 10 ^g
[5]
  Ki: 139 nM
[6]; dog brain cortex, relative to highest layer
  Level of binding in cortical layers I and II: 100%
[6]; [13]
  Level of binding in cortical layers III and IV: 31%
  Level of binding in cortical layers V and VI: 36%
[6]; dog brain, same brain slice
  Ratio of hippocampus to white matter, autoradiography: > 50
[6]; in the presence of 10 μM of WAY-100635, dog (all the species)
  Binding displaced in hippocampus and cortex: > 95%
[7]; 4, 20 and 40 μg/kg/day i.v.
  Morbidity or mortality: no morbidity or mortality
[7]; 4, 20 and 40 μg/kg/day i.v. on Days 1, 3 and 6
  Tolerability: well tolerated
[7]
  Maximum tolerated dose (MTD): > 278 μg/m^2/day
  No observed adverse effect level (NOAEL): > 278 μg/m^2/day
[7]; maximum dose level tested
  Maximum tolerated dose (MTD): exceed 40 μg/kg/day
  No observed adverse effect level (NOAEL): exceed 40 μg/kg/day
[8]; [12]
  % human 5HT1A Selectivity, 5-HT7: 0.30%
[8]; read-out: Binding affinity, Ki, 5-HT7, human cloned receptor, PDSP
  Ki: 297 nM
[9]; approximately 185 MBq bolus, 6 subjects
  Adverse or pharmacologic effects in human subjects: no adverse or clinically detectable pharmacologic effects
[9]; human hippocampus
  Binding potential HP, BPND: 2.7 ^i
[9]
  HP/CB PET ratio: 4 ^i
  Brain Uptake: 0.002 ^e %ID/cc
[9]; listed as 18F-Mefway
  HP/CB PET ratio: 4
  Brain Uptake: 0.002 %ID/cc
[10]; [12]
  % human 5HT1A Selectivity, 5-HT2B: 0.35%
[10]; read-out: Binding affinity, Ki, 5-HT2B, human cloned receptor, PDSP
  Ki: 260 nM
[11]
  Binding affinity, Ki, 5-HT1A, rat brain homogenates: subnanomolar affinity
